Source: ChEMBL document CHEMBL3875167, “Design and synthesis of chiral 2H-chromene-N-imidazolo-amino acid conjugates as aldose reductase inhibitors” (Eur J Med Chem, 2016)
Calls of active or inactive are those of the source. The calls are words filed in the database; no cut-off is given here.

Tests used:
[1] = Antidiabetic activity in STZ-induced diabetic Sprague-Dawley rat model assessed as aldose reductase activity at 50 uM//kg, po administered for 8 weeks (reference value: 44.66 +/- 2.7 U); assay type: functional, organism-based
Method in brief: (§1)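 Diabetes was induced in rats by a single i.p. injection of streptozotocin, 35 mg/kg in 0.1 M citrate buffer pH 4.5. Animals with fasting blood glucose >150 mg/dl at 72 h were included. Treatment was given p.o. daily for 8 weeks as a suspension in 2% Tween 80 in saline. Diabetic controls received vehicle only. Lenses were dissected at sacrifice after 8 weeks.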

Rattus norvegicus [2] = species on record: Rattus norvegicus; assay: Selectivity index, ratio of IC50 for rat kidney ALR1 to IC50 for rat lenses ALR2
[3] = target: Aldo-keto reductase family 1 member B1 (Rattus norvegicus, UniProt P07943); assay: Inhibition of rat lenses ALR2 using DL-glyceraldehyde as substrate preincubated for 10 mins followed by substrate addition measured for 4 mins
Method in brief: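 ALR2 assay run at 30 °C in 1 mL containing 0.10 mM NADPH, 0.1 M sodium phosphate pH 6.2 and enzyme extract. The mixture was preincubated 10 min, then 10 mM DL-glyceraldehyde was added and NADPH oxidation followed for 4 min. Compounds were in DMSO diluted with water. Substrate-free blank rates were subtracted.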

[4] = target: Aldo-keto reductase family 1 member A1 (Rattus norvegicus, UniProt P51635); assay: Inhibition of rat kidney ALR1 using sodium D-glucuronate as substrate preincubated for 10 mins followed by substrate addition measured for 4 mins
Method in brief: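 ALR1 assay run at 37 °C in 1 mL containing 0.12 mM NADPH, 0.1 M sodium phosphate pH 7.2 and enzyme extract. The mixture was preincubated 10 min, then 20 mM sodium D-glucuronate was added and the reaction monitored for 4 min. The nonenzymatic NADPH oxidation rate without substrate was subtracted. Triplicates at ≥3 concentrations in the 20–80% inhibition range were used to build dose-response curves for IC50.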

Rattus norvegicus [5] = assay: Antidiabetic activity in po dosed STZ-induced diabetic Sprague-Dawley rat model assessed as decrease in aldose reductase activity administered for 8 weeks; assay type: functional, organism-based; method in brief: as §1
[6] = Antidiabetic activity in STZ-induced diabetic Sprague-Dawley rat model assessed as delay in progression of cataract at 5 to 50 uM/kg, po administered for 8 weeks measured every week during compound dosing by slit-lamp microscopy; assay type: functional, organism-based; method in brief: as §1
[7] = Antidiabetic activity in STZ-induced diabetic Sprague-Dawley rat model assessed as blood glucose level at 5 uM/kg, po administered for 8 weeks measured every week during compound dosing (reference value: 261.53 +/- 53 mg/dl); assay type: functional, organism-based; method in brief: as §1
[8] = Antidiabetic activity in STZ-induced diabetic Sprague-Dawley rat model assessed as effect on body weight at 50 uM/kg, po administered for 8 weeks (reference value: 186 +/- 6.91 g); assay type: functional, organism-based; method in brief: as §1
[9] = Antidiabetic activity in STZ-induced diabetic Sprague-Dawley rat model assessed as effect on body weight at 5 uM/kg, po administered for 8 weeks (reference value: 186 +/- 6.91 g); assay type: functional, organism-based; method in brief: as §1
[10] = Antidiabetic activity in STZ-induced diabetic Sprague-Dawley rat model assessed as blood glucose level at 50 uM/kg, po administered for 8 weeks measured every week during compound dosing (reference value: 261.53 +/- 53 mg/dl); assay type: functional, organism-based; method in brief: as §1
[11] = Antidiabetic activity in STZ-induced diabetic Sprague-Dawley rat model assessed as aldose reductase activity at 5 uM//kg, po administered for 8 weeks (reference value: 44.66 +/- 2.7 U); assay type: functional, organism-based; method in brief: as §1
[12] = Antidiabetic activity in STZ-induced diabetic Sprague-Dawley rat model assessed as decrease in fructose level in lenses at 5 to 50 uM/kg, po administered for 8 weeks; assay type: functional, organism-based; method in brief: as §1
[13] = Antidiabetic activity in STZ-induced diabetic Sprague-Dawley rat model assessed as decrease in sorbitol level in lenses at 5 to 50 uM/kg, po administered for 8 weeks; assay type: functional, organism-based; method in brief: as §1

Sequence of Aldo-keto reductase family 1 member A1 (P51635 whole entry, looked up): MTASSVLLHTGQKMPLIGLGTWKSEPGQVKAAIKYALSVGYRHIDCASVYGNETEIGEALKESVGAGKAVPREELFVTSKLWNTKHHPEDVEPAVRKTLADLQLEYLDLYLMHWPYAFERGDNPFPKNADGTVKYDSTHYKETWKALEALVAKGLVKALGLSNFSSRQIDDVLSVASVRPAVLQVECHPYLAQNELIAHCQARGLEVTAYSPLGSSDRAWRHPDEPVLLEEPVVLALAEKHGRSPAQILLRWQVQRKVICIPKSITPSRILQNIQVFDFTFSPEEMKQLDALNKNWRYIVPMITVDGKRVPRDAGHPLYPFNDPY

SMILES | Ratio IC50 (Rattus norvegicus [2]) | IC50 [3] [µM] | IC50 [4] [µM] | other results
O=C1NC(=O)[C@@]2(CCOc3ccc(F)cc32)N1 | – | – | – | Activity [1]: 39 U
COc1cccc2c1OCC(C(=O)NCc1ncc(-c3ccc(F)cc3)[nH]1)=C2 | 22.8 | 0.071 | 1.62 | –
CC(C)[C@H](NC(=O)C1=Cc2ccccc2OC1)c1ncc(-c2ccccc2)[nH]1 | 2.19 | 4.29 | 9.41 | –
COc1cccc2c1OCC(C(=O)N1CCC[C@H]1c1ncc(-c3cccnc3)[nH]1)=C2 | 9.71 | 0.146 | 1.42 | –
COc1cccc2c1OCC(C(=O)NCc1ncc(-c3ccc(Br)cc3)[nH]1)=C2 | 17.1 | 0.091 | 1.56 | –
O=C(C1=Cc2ccccc2OC1)N1CCC[C@H]1c1ncc(-c2ccc(Cl)cc2)[nH]1 | 11.5 | 0.337 | 3.88 | –
COc1cccc2c1OCC(C(=O)NCc1ncc(-c3ccc(Cl)cc3)[nH]1)=C2 | 22.2 | 0.065 | 1.44 | –
O=C(C1=Cc2ccccc2OC1)N1CCC[C@H]1c1ncc(-c2ccccc2)[nH]1 | 1.55 | 3.67 | 5.72 | –
COc1cccc2c1OCC(C(=O)NCc1ncc(-c3ccccc3)[nH]1)=C2 | 1.66 | 0.731 | 1.21 | –
CC(C)[C@H](NC(=O)C1=Cc2ccccc2OC1)c1ncc(-c2ccc(Br)cc2)[nH]1 | 10.3 | 0.22 | 2.28 | –
COc1ccc(-c2cnc(CNC(=O)C3=Cc4ccccc4OC3)[nH]2)cc1 | 9.22 | 0.275 | 2.54 | –
COc1cccc2c1OCC(C(=O)N1CCC[C@H]1c1ncc(-c3ccc(Cl)cc3)[nH]1)=C2 | 110 | 0.031 | 3.42 | Activity (Rattus norvegicus [5]): Dose-dependent effect; Activity [6]: Active; Activity [1]: 39.5 U; Activity [7]: 139 mg/dL; Activity [8]: 320 g; Activity [9]: 309 g; Activity [10]: 130 mg/dL; Activity [11]: 41.3 U; Activity [12]: Active; Activity [13]: Active
O=C(NCc1ncc(-c2ccc(Cl)cc2)[nH]1)C1=Cc2ccccc2OC1 | 21.2 | 0.114 | 2.42 | –
COc1ccc(-c2cnc(CNC(=O)C3=Cc4cccc(OC)c4OC3)[nH]2)cc1 | 1.45 | 0.899 | 1.31 | –
NC(=O)[C@@H]1C[C@]2(NC(=O)NC2=O)c2cc(F)ccc2O1 | – | – | – | Activity [1]: 36.3 U
O=C(C1=Cc2ccccc2OC1)N1CCC[C@H]1c1ncc(-c2cccnc2)[nH]1 | 10.9 | 0.222 | 2.43 | –
O=C(NCc1ncc(-c2ccccc2)[nH]1)C1=Cc2ccccc2OC1 | 2.48 | 2.12 | 5.19 | –
O=C(NCc1ncc(-c2ccc(F)cc2)[nH]1)C1=Cc2ccccc2OC1 | 4.38 | 0.42 | 1.84 | –
COc1cccc2c1OCC(C(=O)N[C@H](c1ncc(-c3ccccc3)[nH]1)C(C)C)=C2 | 4.87 | 1 | 4.87 | –
O=C(NCc1ncc(-c2ccc(Br)cc2)[nH]1)C1=Cc2ccccc2OC1 | 4.61 | 0.732 | 3.38 | –
COc1cccc2c1OCC(C(=O)N[C@H](c1ncc(-c3ccc(Br)cc3)[nH]1)C(C)C)=C2 | 4.42 | 0.771 | 3.41 | –
COc1cccc2c1OCC(C(=O)N1CCC[C@H]1c1ncc(-c3ccccc3)[nH]1)=C2 | 0.596 | 3.07 | 1.83 | –
